# Experimental data from different studies.
# Target: D(2) dopamine receptor (DRD2, Homo sapiens, UniProt P14416)
# Concentration: 10 µM
SMILES,effect on,action,technique,inhibition [%]
N#Cc1cc(Cn2c(N3CCCC3)nc3ccccc32)ccc1F,ligand displacement,,,-11.5
c1cncc(OC[C@H]2CN(CCN3CCc4ccccc43)CCO2)c1,ligand displacement,,radioligand,36.3
Cc1c(Cl)cccc1-c1ccc(CNCC(O)c2ccccc2)o1 (centres unmarked),enzyme activity,inhibitor,,46.8
C[C@@H](c1cccc(C#N)c1)n1cc(Cl)cc(C(N)=O)c1=N,ligand displacement,,,-3.06
Clc1cccc(OC[C@@H]2CN(CCN3CCc4ccccc43)CCO2)c1,ligand displacement,,radioligand,62.7
COc1ccc(S(N)(=O)=O)cc1C(=O)NCCCN1CCN(c2ccccc2C)CC1,enzyme activity,inhibitor,,45.1
CN(C)c1ncnc(-c2ccc3nc(Nc4cc(CN5CCN(C(=O)CC(F)(F)F)CC5)ccn4)[nH]c3c2)c1Cl,ligand displacement,,,10.6
Cc1ncccc1OC[C@@H]1CN(CCN2CCc3ccccc32)CCO1,ligand displacement,,radioligand,15.2
CN(C)C(=O)Cn1cc(-c2nc(C3(c4ccc(-c5cnc(N)nc5)cc4)CC3)no2)cn1,cell-free assay,,,16.1
Cc1ccccc1OCC(O)CN1CCN(CC(O)COc2ccccc2C)CC1 (centres unmarked),enzyme activity,inhibitor,,19.5
O=C1N=C(N2CCCCN2)S/C1=C\c1ccc(F)cc1O,ligand displacement,,radioligand,< 10
NS(=O)(=O)c1cc(NC(=O)Cc2ccccc2)ccc1Oc1cccc(Cl)c1,ligand displacement,,,-7.81
COc1cccc(N2CCN(C3CC(=O)N(c4cccc(OC)c4)C3=O)CC2)c1 (centres unmarked),enzyme activity,inhibitor,,8.6
COc1ccc2c(c1)C(=O)N(CCN1CCN(c3ccccc3OC)CC1)C2,ligand displacement,,radioligand,66.6
CCn1c2ccccc2c2cc(CNCCCN3CCOCC3)ccc21,enzyme activity,inhibitor,,21.9
O=C(CN1CCO[C@@H](COc2cccnc2)C1)N1CCc2ccccc21,ligand displacement,,radioligand,5.5
CCC(F)(F)c1cc(N2CCC(S(C)(=O)=O)CC2)nc2sc(C(N)=O)c(N)c12,ligand displacement,,,69.8
Cc1ccnc(C)c1OC[C@H]1CN(CCN2CCc3ccccc32)CCO1,ligand displacement,,radioligand,6.1
COc1ccccc1N1CCN(CCCCN2C(=O)C3CCCCN3C2=O)CC1 (centres unmarked),enzyme activity,inhibitor,,72.6
Cc1noc([C@H]2C[C@@H](c3ccc(C(F)(F)F)cc3)CN(C(=O)N3CCS(=O)(=O)C3)C2)n1,ligand displacement,,,-0.15
